Measured values from ChEMBL document CHEMBL3233005 (Bioorg Med Chem Lett, 2014).

Key:
[1] = molecular target: T1, Aromatase (Homo sapiens, UniProt P11511); assay: Inhibition of human aromatase using androstenedione as substrate assessed as remaining estrone level at 10 uM after 30 mins by LC-MS/MS analysis relative to control; conditions: 0.5 h, read-out: Activity
T1 sequence (P11511 whole entry): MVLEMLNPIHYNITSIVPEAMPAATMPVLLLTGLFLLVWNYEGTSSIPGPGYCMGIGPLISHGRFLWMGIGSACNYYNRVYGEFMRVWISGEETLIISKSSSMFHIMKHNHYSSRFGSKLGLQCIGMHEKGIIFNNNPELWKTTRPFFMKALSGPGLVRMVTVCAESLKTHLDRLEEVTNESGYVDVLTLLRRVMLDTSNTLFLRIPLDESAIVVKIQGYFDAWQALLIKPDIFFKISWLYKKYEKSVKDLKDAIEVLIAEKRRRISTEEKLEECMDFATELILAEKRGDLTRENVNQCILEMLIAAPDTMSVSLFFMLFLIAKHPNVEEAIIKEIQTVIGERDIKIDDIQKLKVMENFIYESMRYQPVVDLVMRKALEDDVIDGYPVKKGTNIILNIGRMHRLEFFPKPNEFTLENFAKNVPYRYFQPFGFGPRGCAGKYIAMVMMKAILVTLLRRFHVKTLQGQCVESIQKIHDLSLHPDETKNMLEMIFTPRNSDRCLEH
In short: (§1)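 cDNA-expressed human CYP19A1 supersomes at 0.05 mg/mL, with 1 µM androstenedione, 3.3 mM MgCl2 and an NADPH-generating system (glucose-6-phosphate, β-NADP+, glucose-6-phosphate dehydrogenase) in 0.1 M potassium phosphate, pH 7.4. Incubated 30 min at 37 °C, stopped with ethyl acetate plus cortisone internal standard, then liquid–liquid extraction. Estrone quantified by LC–MS/MS as % of control. Single concentration, mean of duplicates.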

[2] = molecular target: T1, Aromatase; assay: Inhibition of human aromatase using androstenedione as substrate assessed as estrone formation at 10 uM after 30 mins by LC-MS/MS analysis; in short: as §1

Row | SMILES | activity at 10 µM [1] [%] | IC50 [2] [nM] | inhibition (INH) ([2]; human, 0.5 h, 10 µM)
1 | O=Cc1ccc(O)cc1O | 91.7 | – | –
2 | O=C1c2ccc(O)cc2O[C@H](c2ccc(O)c(O)c2)[C@H]1O (relative stereo) [FUSTIN] | 110 | – | –
3 | O=C(O)c1ccc(O)cc1O [2,4-DIHYDROXYBENZOIC ACID] | 93.9 | – | –
4 | O=C1c2c(O)cc(O)cc2O[C@H](c2ccc(O)c(O)c2)[C@H]1O [(+)-TAXIFOLIN] | 90.7 | – | –
5 | O=C(/C=C/c1ccc(O)c(O)c1)c1ccc(O)cc1O [BUTEIN] | 87.5 | – | –
6 | O=c1c(O)c(-c2ccc(O)c(O)c2)oc2cc(O)ccc12 [FISETIN] | 117 | – | –
7 | C[C@]12CCC(=O)C(O)=C1CC[C@@H]1[C@@H]2CC[C@]2(C)C(=O)CC[C@@H]12 [FORMESTANE] | 5.1 | 470 | Dose-dependent effect
8 | O=C(O)c1cc(O)c(O)c(O)c1 [GALLIC ACID] | 112 | – | –
9 | O=C1c2ccc(O)cc2O[C@H](c2ccc(O)cc2)[C@H]1O [GARBANZOL] | 99.3 | – | –
10 | O=C(O)c1ccc(O)cc1 [PARABEN] | 91.8 | – | –
11 | O=C(O)c1ccc(O)c(O)c1 [PROTOCATECHUIC ACID] | 83.5 | – | –
12 | O=c1c(O)c(-c2ccc(O)c(O)c2)oc2cc(O)cc(O)c12 [QUERCETIN] | 96 | – | –
13 | O=c1c(O)c(-c2ccc(O)cc2)oc2cc(O)ccc12 [RESOKAEMPFEROL] | 102 | – | –
14 | Oc1cccc(O)c1 [RESORCINOL] | 91.8 | – | –
15 | O=C1/C(=C/c2ccc(O)c(O)c2)Oc2cc(O)ccc21 [SULFURETIN] | 99 | – | –
